Measured values: ChEMBL document CHEMBL3826878, “Design, synthesis, molecular docking and biological evaluation of thiophen-2-iminothiazolidine derivatives for use against Trypanosoma cruzi” (Bioorg Med Chem, 2016)

Assays:
Trypanosoma cruzi [1] = test: Antitrypanosomal activity against trypomastigote stage of Trypanosoma cruzi Y at 25 uM measured after 24 hrs using propidium iodide by neubauer chamber method relative to control; format: functional
How it was run: (§1)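 Y strain trypomastigotes from LLC-MK2 culture supernatant, 4.0 × 10^5 per well, exposed to five compound concentrations (DMSO solutions) for 24 h at 37 °C, 5% CO2; propidium iodide 400 ng/mL for 5 min, then viable motile parasites counted in a Neubauer chamber. Percent inhibition versus untreated cultures.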

[2] = biological target: Cruzipain (Trypanosoma cruzi) (UniProt P25779); test: Inhibition of Trypanosoma cruzi cruzain at 50 uM using Z-Phe-Arg-aminomethylcoumarin as substrate measured after 5 mins by spectrofluorimetry
How it was run: (§2)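 Recombinant cruzain (0.5 nM, MMTS-protected, anion-exchange purified) in 0.1 M sodium acetate pH 5.5 with 0.1 mM beta-mercaptoethanol and 2.5 uM Z-FR-AMC, read fluorimetrically over 5 min; activity from initial rate versus DMSO control. Triton X-100 0.01% standard; detergent-sensitivity tests used 0.01% vs 0.1%. Run with and without 10 min pre-incubation; two independent experiments in triplicate; E64 100 uM positive control.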

Trypanosoma cruzi [3] = test: Antitrypanosomal activity against amastigote stage of Trypanosoma cruzi CA-I/72 infected in mouse C2C12 cells at 10 uM measured after 3 days by DAPI staining-based assay relative to control; format: functional; conditions: CA-I/72, C2C12, 72 h
How it was run: (§3)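 T. cruzi CA-I/72 trypomastigotes harvested from infected C2C12 myocytes 7 days post-infection, mixed with C2C12 cells (1:15 host:parasite), treated immediately with serially diluted compound; 3 days incubation, paraformaldehyde fixation, DAPI staining, automated high-content imaging. Activity normalized to untreated wells and 10 uM benznidazole; host viability as C2C12 count relative to untreated wells.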

[4] = biological target: Cruzipain (Trypanosoma cruzi) (UniProt P25779); test: Inhibition of Trypanosoma cruzi cruzain at 50 uM pre-incubated for 10 mins followed by addition of Z-Phe-Arg-aminomethylcoumarin as substrate measured after 5 mins by spectrofluorimetry; how it was run: as §2
Cruzipain = Cruzipain (Trypanosoma cruzi, UniProt P25779); test: Inhibition of Trypanosoma cruzi cruzain using Z-Phe-Arg-aminomethylcoumarin as substrate measured after 5 mins by spectrofluorimetry
How it was run: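 IC50 for cruzain: 10 min enzyme–compound pre-incubation, then 0.5 nM cruzain with 2.5 uM Z-FR-AMC in 0.1 M sodium acetate pH 5.5, 0.1 mM beta-mercaptoethanol, 0.01% Triton X-100, fluorescence over 5 min; at least nine compound concentrations in triplicate, two independent experiments, curves fitted for IC50.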

[5] = biological target: Cruzipain (Trypanosoma cruzi) (UniProt P25779); test: Inhibition of Trypanosoma cruzi cruzain at 100 uM pre-incubated for 10 mins followed by addition of Z-Phe-Arg-aminomethylcoumarin as substrate measured after 5 mins by spectrofluorimetry; how it was run: as §2
[6] = biological target: Cruzipain (Trypanosoma cruzi) (UniProt P25779); test: Inhibition of Trypanosoma cruzi cruzain at 6.25 uM using Z-Phe-Arg-aminomethylcoumarin as substrate measured after 5 mins in presence of 0.1% triton by spectrofluorimetry; how it was run: as §2
[7] = (§4) Cytotoxicity against mouse J774 cells assessed as cell viability at 10 uM measured after 24 hrs by MTT assay; format: cell-based; conditions: J774 cells, read-out: Activity
How it was run: (§5)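 J774 macrophages seeded in RPMI-1640 with 10% FBS for 16 hours, exposed 24 h at 37 °C to compound (10–100 umol/L range) in 0.01% DMSO vehicle; MTT (5 mg/mL) 4 h, formazan dissolved in DMSO, absorbance 540 nm. Viability as percent of untreated cells; three wells per treatment.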

[8] = biological target: Cruzipain (Trypanosoma cruzi) (UniProt P25779); test: Inhibition of Trypanosoma cruzi cruzain at 100 uM using Z-Phe-Arg-aminomethylcoumarin as substrate measured after 5 mins by spectrofluorimetry; how it was run: as §2
Trypanosoma cruzi [9] = test: Antitrypanosomal activity against amastigote stage of Trypanosoma cruzi CA-I/72 infected in mouse C2C12 cells measured after 3 days by DAPI staining-based assay; format: functional, organism-based; conditions: CA-I/72, C2C12, 72 h; how it was run: as §3
[10] = biological target: Cruzipain (Trypanosoma cruzi) (UniProt P25779); test: Inhibition of Trypanosoma cruzi cruzain at 6.25 uM using Z-Phe-Arg-aminomethylcoumarin as substrate measured after 5 mins in presence of 0.01% triton by spectrofluorimetry; how it was run: as §2
[11] = biological target: Cruzipain (Trypanosoma cruzi) (UniProt P25779); test: Inhibition of Trypanosoma cruzi cruzain at 25 uM using Z-Phe-Arg-aminomethylcoumarin as substrate measured after 5 mins by spectrofluorimetry; how it was run: as §2
[12] = biological target: Cruzipain (Trypanosoma cruzi) (UniProt P25779); test: Inhibition of Trypanosoma cruzi cruzain at 25 uM pre-incubated for 10 mins followed by addition of Z-Phe-Arg-aminomethylcoumarin as substrate measured after 5 mins by spectrofluorimetry; how it was run: as §2
Trypanosoma cruzi [13] = test: Antitrypanosomal activity against trypomastigote stage of Trypanosoma cruzi Y measured after 24 hrs using propidium iodide by neubauer chamber method; format: functional, organism-based; how it was run: as §1
[14] = biological target: Cruzipain (Trypanosoma cruzi) (UniProt P25779); test: Inhibition of Trypanosoma cruzi cruzain at 100 uM using Z-Phe-Arg-aminomethylcoumarin as substrate measured after 5 mins in presence of 0.1% triton by spectrofluorimetry; how it was run: as §2
[15] = biological target: Cruzipain (Trypanosoma cruzi) (UniProt P25779); test: Inhibition of Trypanosoma cruzi cruzain at 100 uM using Z-Phe-Arg-aminomethylcoumarin as substrate measured after 5 mins in presence of 0.01% triton by spectrofluorimetry; how it was run: as §2
J774 = test: as §4; format: cell-based; conditions: j774, 24 h, 10 µM; how it was run: as §5
[16] = biological target: Cruzipain (Trypanosoma cruzi) (UniProt P25779); test: Inhibition of Trypanosoma cruzi cruzain at 50 uM using Z-Phe-Arg-aminomethylcoumarin as substrate measured after 5 mins in presence of 0.1% triton by spectrofluorimetry; how it was run: as §2
[17] = biological target: Cruzipain (Trypanosoma cruzi) (UniProt P25779); test: Inhibition of Trypanosoma cruzi cruzain at 50 uM using Z-Phe-Arg-aminomethylcoumarin as substrate measured after 5 mins in presence of BSA by spectrofluorimetry
How it was run: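 Cruzain aggregation test: compound pre-incubated with 2 mg/mL BSA, then cruzain (0.5 nM) activity on 2.5 uM Z-FR-AMC in 0.1 M sodium acetate pH 5.5, 0.1 mM beta-mercaptoethanol, 0.01% Triton X-100, monitored 5 min by fluorescence; inhibition from initial rate against DMSO control.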

[18] = biological target: Cruzipain (Trypanosoma cruzi) (UniProt P25779); test: Inhibition of Trypanosoma cruzi cruzain at 50 uM using Z-Phe-Arg-aminomethylcoumarin as substrate measured after 5 mins in presence of 0.01% triton by spectrofluorimetry; how it was run: as §2

Chain of Cruzipain (P25779 whole entry): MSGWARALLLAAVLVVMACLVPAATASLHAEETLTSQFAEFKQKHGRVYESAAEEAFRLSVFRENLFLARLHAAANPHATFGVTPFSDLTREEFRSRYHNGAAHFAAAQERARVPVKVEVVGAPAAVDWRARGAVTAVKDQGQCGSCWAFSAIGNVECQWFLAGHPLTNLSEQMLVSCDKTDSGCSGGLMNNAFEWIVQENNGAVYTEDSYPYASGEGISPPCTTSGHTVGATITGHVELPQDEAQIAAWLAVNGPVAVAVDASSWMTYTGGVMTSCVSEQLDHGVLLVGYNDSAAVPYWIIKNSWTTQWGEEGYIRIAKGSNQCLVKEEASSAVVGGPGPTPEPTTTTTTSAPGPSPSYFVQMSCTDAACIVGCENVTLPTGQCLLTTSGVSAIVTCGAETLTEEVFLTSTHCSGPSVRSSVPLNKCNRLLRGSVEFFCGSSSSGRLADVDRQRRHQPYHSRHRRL
Chain of Cruzipain (Trypanosoma cruzi) (P25779 123-467 limits assumed): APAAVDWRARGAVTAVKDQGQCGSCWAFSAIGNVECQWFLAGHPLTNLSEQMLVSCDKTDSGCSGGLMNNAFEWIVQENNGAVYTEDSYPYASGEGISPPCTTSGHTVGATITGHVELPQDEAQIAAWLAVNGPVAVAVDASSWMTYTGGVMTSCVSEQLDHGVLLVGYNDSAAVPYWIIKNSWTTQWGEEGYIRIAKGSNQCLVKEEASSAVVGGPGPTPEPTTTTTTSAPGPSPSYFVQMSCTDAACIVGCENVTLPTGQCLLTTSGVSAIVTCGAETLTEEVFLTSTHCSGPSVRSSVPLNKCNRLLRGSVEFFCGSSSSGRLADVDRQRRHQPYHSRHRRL

Structure (SMILES) | inhibition [5] | inhibition [8] | inhibition at 25 µM (Trypanosoma cruzi [1]) | inhibition at 10 µM (Trypanosoma cruzi [3]) | further results
CCOC(=O)c1c(/N=c2\scc(-c3ccccc3)n2-c2ccccc2)sc2c1CCCC2 | – | – | 5.8% | 23.6% | inhibition [2]: 16%; inhibition [4]: 40%
C=CCn1c(C)c(C(=O)OCC)s/c1=N\c1sc2c(c1C(=O)OC(C)C)CCCC2 | – | – | 6.7% | 39.2% | inhibition [11]: 38%; inhibition [12]: 71%
C=CCn1c(-c2ccccc2)cs/c1=N\c1sc2c(c1C(=O)OC(C)C)CCCC2 | 67% | 29% | 6.1% | 36% | –
C=CCNC(=S)Nc1sc2c(c1C(=O)OC(C)C)CCCC2 | 34% | 29% | 15.1% | 37.8% | –
CC(C)OC(=O)c1c(/N=c2\scc(-c3ccccc3)n2-c2ccccc2)sc2c1CCCC2 | 25% | 13% | 4.5% | 59.5% | viability at 24 h, 10 µM [7]: > 50%; IC50 (Trypanosoma cruzi [9]): 6.03 µM
C=CCn1c(C)c(C(=O)OCC)s/c1=N\c1sc2c(c1C(=O)OCC)CCCC2 | 82% | 34% | 7.1% | 18.3% | inhibition [14]: 29%; IC50 (Cruzipain): 85 µM; inhibition [15]: 33%
CC(C)C[C@H](NC(=O)[C@H]1O[C@@H]1C(=O)O)C(=O)NCCCCN=C(N)N [E-64] | – | – | – | – | IC50 (Cruzipain): 0.4 µM
O=C(Cn1ccnc1[N+](=O)[O-])NCc1ccccc1 [BENZNIDAZOLE] | – | – | 100% | 94.5% | IC50 (Trypanosoma cruzi [9]): 1.17 µM
C=CCN1C(=O)C(CC(=O)O)S/C1=N\c1sc2c(c1C(=O)OCC)CCCC2 (stereo not given) | 89% | 64% | 5.1% | 13.8% | IC50 (Cruzipain): 50 µM; inhibition [16]: 44%; inhibition [2]: 50%; inhibition [17]: 42%; inhibition [18]: 47%
C=CCN1C(=O)C(CC(=O)O)S/C1=N\c1sc2c(c1C(=O)OC(C)C)CCCC2 (stereo not given) | 80% | 52% | 7.7% | 47.2% | inhibition [14]: 52.7%; IC50 (Cruzipain): 111 µM; inhibition [15]: 53%
C=CCN1C(=O)C(C(=O)OCC)S/C1=N\c1sc2c(c1C(=O)OCC)CCCC2 (stereo not given) | 59% | 18% | 16.7% | 30% | –
CC(C)OC(=O)c1c(NC(=S)Nc2ccccc2)sc2c1CCCC2 | 74% | 43% | 5.8% | 59.6% | viability at 24 h, 10 µM [7]: > 50%; IC50 (Trypanosoma cruzi [9]): 8.78 µM
C=CCNC(=S)Nc1sc2c(c1C(=O)OCC)CCCC2 | 41% | 29% | 11.9% | 11.9% | –

Second part, led by results:

inhibition [5] | inhibition [8] | Structure (SMILES) | inhibition at 25 µM (Trypanosoma cruzi [1]) | inhibition at 10 µM (Trypanosoma cruzi [3]) | further results
97% | 87% | C=CCn1c(-c2ccccc2)cs/c1=N\c1sc2c(c1C(=O)OCC)CCCC2 | 5.1% | 53.1% | IC50 (Cruzipain): 2.4 µM; inhibition [6]: 55%; viability at 24 h, 10 µM [7]: > 50%; IC50 (Trypanosoma cruzi [9]): 9.7 µM; inhibition [10]: 62%
4% | 12% | CCOC(=O)c1c(NC(=S)Nc2ccccc2)sc2c1CCCC2 | 1.6% | 47% | –
77% | 32% | CC(C)OC(=O)c1c(/N=C2\SC(CC(=O)O)C(=O)N2c2ccccc2)sc2c1CCCC2 (stereo not given) | 6.4% | 43.5% | –
70% | 45% | C=CCN1C(=O)CS/C1=N\c1sc2c(c1C(=O)OC(C)C)CCCC2 | 84.1% | 4.03% | IC50 (Trypanosoma cruzi [13]): 10.3 µM
72% | 33% | CC(C)OC(=O)c1c(/N=C2\SCC(=O)N2c2ccccc2)sc2c1CCCC2 | 27% | 39.4% | Activity (J774): Toxic; IC50 (Trypanosoma cruzi [9]): 6.96 µM
40% | 23% | C=CCN1C(=O)CS/C1=N\c1sc2c(c1C(=O)OCC)CCCC2 | 4.5% | 17% | –
66% | 46% | CCOC(=O)c1c(/N=C2\SC(C(=O)OCC)C(=O)N2c2ccccc2)sc2c1CCCC2 (stereo not given) | 9% | 0.43% | –
86% | 66% | CCOC(=O)c1c(/N=C2\SC(CC(=O)O)C(=O)N2c2ccccc2)sc2c1CCCC2 (stereo not given) | 6.4% | 37.4% | inhibition [14]: 18%; IC50 (Cruzipain): 121 µM; inhibition [15]: 5.4%
17% | 0% | CCOC(=O)c1c(/N=C2\SCC(=O)N2c2ccccc2)sc2c1CCCC2 | 3.2% | 20.1% | –
